MC4R barr agon: MC4R agonists recruiting beta-arrestin, primary screen, cell-based, luminescence, agonist arm of biased-ligand search; U2OS MC4R beta-arrestin complementation; percent of melanotan II response, DMSO zero; 0.98% of 360,000 active; Melanocortin receptor 4 (Homo sapiens), P32245; activation, % at 8.9 µM;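 active = activation above a per-plate cutoff, the mean activation of sample wells on that plate plus 3 SD, cut at about 8% in these data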
MC4R antag cAMP: MC4R antagonists of cAMP signaling, primary screen, cell-based, TR-FRET, antagonist arm of biased-ligand search | Melanocortin receptor 4 (Homo sapiens), P32245 | 0.48% of 360,000 active | inhibition, % at 6.5 µM | AID 540295, 2011 | MC4R-expressing cells, MTII-stimulated cAMP, LANCE TR-FRET;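 active = inhibition above its plate's cutoff, the mean of tested wells on that plate plus 3 SD, cut at about 29% in these data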;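 note: 0% = Melanotan II alone and 100% = Melanotan II plus saturating MCL0020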
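Assay system: human MC4R-expressing U2OS cells; reagent: Melanotan II stimulation of cells; dosing: 6.5 µM single dose; timing: compound 30 min, challenge 1 h, detection 1 h; signal: TR-FRET cAMP assay; replicates: one well per compound, no replicates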
PG9 binder: binders of HIV-1 gp120 antibody PG9, primary screen, biochemical, TR-FRET; TR-FRET gp120-PG9 antibody binding; inhibition, % at 6.7 µM; 0.43% of 360,000 active; AID 624416, 2012; in the data active = inhibition above about 8.5%
NR1D1 modulator: modulators of Rev-erb alpha DNA binding, primary screen, biochemical, FITC-DNA, fluorescence polarization, uHTS; Nuclear receptor subfamily 1 group D member 1 (Homo sapiens), P20393; Rev-erbα–FITC-DNA binding, 90 min; activity, % at 10 µM; 0.79% of 370,000 active; AID 1259318, 2017;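 active = activity above about 14%, limit read from the data; passing the limit was not always enough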;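 note: 0% = DMSO wells with 35 nM protein and 100% = DMSO wells with 750 nM protein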
NTR1 agonist: agonists of human NTR1, primary screen, imaging, U2OS cells, beta-arrestin-GFP, high content. NTR1-U2OS beta-arrestin-GFP spot imaging, agonist mode. activation, % at 20 µM. 0.17% of 330,000 active;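 active = activation at or above 40% of the spot to cytoplasm intensity ratio, with at least 20 cells analyzed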;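 note: 0% = DMSO without peptide and 100% = 100 nM NTR1 peptide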
Target sequence (P30989 whole entry, looked up): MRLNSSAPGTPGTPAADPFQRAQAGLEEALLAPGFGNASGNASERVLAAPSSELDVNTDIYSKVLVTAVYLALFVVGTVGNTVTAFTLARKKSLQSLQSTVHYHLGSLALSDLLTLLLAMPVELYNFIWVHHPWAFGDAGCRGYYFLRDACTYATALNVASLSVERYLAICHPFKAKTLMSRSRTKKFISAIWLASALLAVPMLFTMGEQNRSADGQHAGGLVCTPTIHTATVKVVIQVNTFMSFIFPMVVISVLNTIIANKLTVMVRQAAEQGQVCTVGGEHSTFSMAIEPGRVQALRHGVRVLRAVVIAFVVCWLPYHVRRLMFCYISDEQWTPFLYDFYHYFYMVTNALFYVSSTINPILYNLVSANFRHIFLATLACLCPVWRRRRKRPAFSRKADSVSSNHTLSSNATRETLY
U2OS cAMP counter: nonselective cAMP signaling inhibitors, parental cells, counter-screen for MC4R biased antagonist project, cell-based, TR-FRET, U2OS, forskolin, triplicate; shares compounds with MC4R antag cAMP; 26% of 1,600 active; inhibition, % at 6.5 µM; LANCE TR-FRET;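 active = mean inhibition over triplicates above the low-control well mean plus 3 SD, set per campaign, cut at about 13% in these data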;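 note: signal is single emission at 671 nm which falls as cellular cAMP rises; 0% = forskolin-stimulated wells and 100% = buffer without forskolin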
MC4R cAMP antag: MC4R cAMP antagonists, retest, confirmation, cell-based, TR-FRET; shares compounds with MC4R antag cAMP; MC4R-expressing cells, MTII-stimulated cAMP; inhibition, % at 6.5 µM; 27% of 1,600 active; in the data active = inhibition above about 29%;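 note: 0% = agonist stimulated wells alone and 100% = agonist stimulated wells plus saturating reference antagonist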
* marks the source's active call; other numbers are inactive results; nt = no result shown. This is a sample that favours compounds with a hit; in the whole collection about 2.5% have one here.

SMILES | MC4R barr agon | MC4R antag cAMP | PG9 binder | NR1D1 modulator | NTR1 agonist | U2OS cAMP counter | MC4R cAMP antag
C/C(=N\NC(=O)c1ccccc1Cl)c1ccccn1 | -3 | 29* | -1 | 5 | 5 | 29* | 23
CCOC(=O)c1ccc(N=c2sc(C(=O)OC)cc(=O)n2Cc2ccco2)cc1 | 1 | 32* | -2 | 9 | 39 | 10 | 36*
COC(=O)Nc1sc2c(c1C(=O)NCc1ccco1)CCCC2 | -2 | 9 | -3 | 3 | 1 | nt | nt
COc1ccc(C(=O)N/N=C(\C)c2ccccn2)cc1OC | -3 | -8 | 0 | -3 | 2 | nt | nt
COc1ccc(-c2c(C(C)=O)c(C)nc3sc4c(=N)n(N)cnc4c23)cc1 | -3 | -7 | -1 | 0 | 0 | nt | nt
CC(=O)c1ccc(S(=O)(=O)N2CCN(C(=O)CSc3ccc(C)c(C)c3)CC2)cc1 | 0 | 35* | 0 | -6 | 0 | -3 | 1
CCOc1cc(N2CCOCC2)c(OCC)cc1NC(=O)COC(=O)COc1ccc(C#N)cc1 | -2 | 31* | -4 | 1 | -1 | 10 | 15
N#Cc1ccccc1NC(=O)CSc1nnc(-c2ccncc2)o1 | 2 | 30* | -1 | -5 | 2 | -6 | 1
CC(=O)c1ccc(N2CCN(C(=S)Nc3ccc(Oc4ccccc4)cc3)CC2)cc1 | -4 | 10 | 1 | -5 | 2 | nt | nt
CCOc1ccc(N2C(=O)C3C(c4ccccc4F)NN(C(=O)c4ccc(C)cc4)C3C2=O)cc1 (stereo unspecified) | 1 | 30* | 0 | 1 | -1 | -4 | -19
COc1cc(NC(=O)C2CCCN(S(=O)(=O)c3cccc4cccnc34)C2)cc(OC)c1 (stereo unspecified) | nt | nt | nt | -4 | nt | nt | nt
O=C(COC(=O)CNC(=O)c1cccc([N+](=O)[O-])c1)Nc1nc2ccccc2s1 | -2 | 31* | 1 | 2 | -2 | 7 | 13
Cc1ccc(CN2CC(N3CCC[C@@H]3C)CS2(=O)=O)cc1 (stereo partly specified) | nt | nt | -1 | 1 | nt | nt | nt
COc1cccc(OC(=O)c2cc3ccccc3oc2=O)c1 | 3 | 6 | -1 | 2 | 0 | nt | nt
COc1cc(OC)cc(C(=O)N2CCN(Cc3ccccc3[N+](=O)[O-])CC2)c1 | 3 | 29* | -4 | -2 | 0 | -2 | -9
O=C(Nc1cccnc1)c1ccc(COc2cc(Cl)ccc2Cl)o1 | 0 | 2 | 0 | 3 | 4 | nt | nt
O=C(Nc1ccc(-c2nc3ccccc3s2)cc1)C1=COCCO1 | 0 | -1 | 0 | 9 | 0 | nt | nt
Cc1ccc(S(=O)(=O)NCC2CN(S(=O)(=O)c3ccc(C)cc3)c3ccccc3C(=O)N2c2ccc(F)cc2)cc1 (stereo unspecified) | nt | nt | nt | 1 | nt | nt | nt
O=C(COC(=O)CNC(=O)c1ccc2c(c1)OCO2)Nc1ncc(Cl)cc1Cl | -2 | 30* | 0 | 0 | 1 | 14* | 23
CC1(C)CC(=O)C2=C(C1)OC1=C(C(=O)CC(C)(C)C1)C2c1ccc(O)cc1O | -4 | 74* | -1 | -1 | 39 | 50* | 52*
Cc1cc(Sc2ncnc(N)c2[N+](=O)[O-])ncn1 | -1 | 38* | nt | nt | -1 | 16* | 36*
O=C(Cc1sc(-c2ccccc2Cl)nc1-c1ccccc1)Nc1ccccc1 | 1 | 12 | 0 | 9 | 0 | nt | nt
Cc1cccc(C)c1NC(=O)c1sc(N)nc1-c1ccccc1 | 1 | 30* | 2 | 1 | -1 | -3 | 5
CCCN1CCCCC(NC(=O)c2ccc(Cl)cc2Cl)C1=O (stereo unspecified) | nt | nt | -1 | -10 | nt | nt | nt
O=C(NC(=S)Nc1cccc([N+](=O)[O-])c1)c1ccccc1 | 0 | 33* | -1 | -3 | 1 | 1 | -9
SMILES | MC4R barr agon | MC4R antag cAMP | PG9 binder | NR1D1 modulator | NTR1 agonist | U2OS cAMP counter | MC4R cAMP antag
O=C(CCN1Cc2ccccc2C1)c1ccc2c(c1)OCCO2 | -3 | 34* | 1 | 10 | 0 | 18* | 31*
COc1ccc(C(=O)/C(=C\c2ccco2)N2C=CC=CC2=C(C#N)C#N)cc1 | -2 | 33* | nt | nt | 39 | 12 | 36*
O=C(NCC1COCCO1)C1CCN(S(=O)(=O)c2ccc(Br)s2)CC1 (stereo unspecified) | nt | nt | nt | -7 | nt | nt | nt
COCCN(CC(=O)NC1CCCCC1)C(=O)/C=C/C(=O)c1ccc(OC)cc1O | -6 | 41* | 2 | 2 | nt | 2 | 5
CC(=O)Nc1ccc(-c2cc(-c3ccccc3)nc(-c3ccccc3)n2)cc1 | -1 | -3 | 0 | 13 | 4 | nt | nt
CCOC(=O)c1sc(NC(=O)CCN2CCN(CC)CC2)c(C(=O)OCC)c1C | -4 | 42* | -3 | 0 | 0 | 7 | 26
COc1ccc(OC(=O)COc2ccccc2C)cc1 | 2 | 8 | -3 | -1 | 0 | nt | nt
O=C(CSc1nc2ccccc2s1)Nc1ccc(Cl)c(C(=O)O)c1 | 1 | 1 | -2 | -9 | 1 | nt | nt
COc1cc(-c2cc(NC(C)=O)c3ncc(-c4ccc(C(C)=O)cc4)n3c2)cc(OC)c1OC | 8.7* | 29* | -2 | -2 | nt | 1 | 12
O=C(C[C@H]1CC[C@@H](NC(=O)Cc2cccnc2)[C@@H](CO)O1)NCc1ccc2c(c1)OCO2 | nt | nt | -2 | -2 | nt | nt | nt
Cc1ccccc1-n1c(SCC(=O)Nc2c(C)cccc2C)nc(O)cc1=O | 2 | 34* | -1 | -5 | 1 | 4 | -8
CCN(C(=O)c1cc2c(=O)[nH]c3ccc(C)cc3c2s1)c1cccc(C)c1 | 7 | -6 | 0 | 8 | 6 | nt | nt
CN(CCC#N)C(=O)COC(=O)c1ccccc1C(=O)c1ccc(Cl)c([N+](=O)[O-])c1 | -4 | 33* | -1 | 1 | nt | 24* | 5
COC(=O)[C@]12C[C@H](CC(=O)N3CCOCC3)C(=O)N(Cc3ccco3)C1=C[C@H](C1CCCC1)O[C@@H]2C | nt | nt | nt | 4 | nt | nt | nt
Cc1ccc(NC(=O)c2cc([N+](=O)[O-])ccc2N2CCCC2)cc1 | -2 | 0 | -1 | 2 | 1 | nt | nt
Cc1ccc(S(=O)(=O)N(C)CC(=O)OCC(=O)NC(=O)NC(C)C)cc1 | -3 | 29* | -1 | 2 | 2 | 10 | 23
Cc1oc2ncnc(N)c2c1C | -1 | -4 | 0 | 3 | 0 | nt | nt
O=S(=O)(CC1NCCc2ccccc21)NCCc1ccccc1 (stereo unspecified) | nt | nt | nt | 7 | nt | nt | nt
CCCC[C@H](C)C[C@H](O)/C=C/[C@H]1[C@H](O)CC(=O)[C@@H]1CCCC/C=C/C(=O)O | nt | nt | nt | -4 | nt | nt | nt
CCCc1nc(SCC(=O)Nc2nc3c(s2)CCCC3)c2ccccc2n1 | 2 | 36* | 0 | 0 | 7 | 11 | 27

Screens from PubChem BioAssay.
